Compound activity: PubChem BioAssay, Broad Institute
This is a sample that favours compounds with a hit; in the whole collection about 2.1% have one here.
EWS-Fli block = inhibitors of EWS/Fli oncoprotein transcriptional activity; A673 NR0B1-luciferase reporter, viability-normalised; inhibition, % at 12.6 µM; 0.67% of 350,000 active; AID 651661;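 active = mean inhibition of at least 50% after viability correction, with every replicate also passing that limit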;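 note: firefly luciferase signal divided by Alamar Blue viability fluorescence both relative to DMSO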
PAX8 reporter = inhibitors of PAX8 transcriptional activity in RMG-I cells | RMG-I TPO-luciferase reporter, SteadyGlo, 24 h | inhibition, % at 12.6 µM | 1.2% of 360,000 active | AID 652154;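 active = mean replicate inhibition at least 60% with every replicate also reaching 60%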;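 note: luciferase light reporting Pax8 driven TPO promoter activity; plate controls were median of neutral control wells for no effect and mitoxantrone controls for full effect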
Xi reactivation = reactivates the inactive X chromosome in mouse fibroblasts | activation, % at 7.58 µM | 0.055% of 360,000 active | XiGFP mouse fibroblasts, % GFP-positive cells imaging, 3 d; cells co-treated with 5-aza-dC sensitizer; scaled so ellipticine positive control = 100% | AID 743238;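 active = mean normalized replicate activation at least 10% and every replicate at or above 10%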;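 note: 0% = median of on-plate neutral control wells and 100% = ellipticine 6 µM median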
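Material: SV40-immortalized XiGFP fibroblast cells, line 68-5-11 | Buffer or medium: DMEM containing 5-aza-dC | Dosing: One concentration, pinned | Times: 3 d treatment, 15 min room-temperature fixation | Controls: Ellipticine 6 µM positive control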
GSIS activator = primary screen for activators of insulin secretion dependent on glucose, INS-1E cells, GLuc reporter luminescence | activation, % at 16.6 µM | 0.61% of 370,000 active | INS-1E GLuc reporter insulin secretion, 2-3 h;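 active = lowest replicate activation of at least 40%, so every replicate reaches that level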;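 note: 0% = median of neutral control wells and 100% = median of IBMX positive control wells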
MLL AF4-AF9 inh = MLL-AF4/AF9 protein interaction inhibition | AlphaScreen, biotin-AF4 peptide binding to FLAG-AF9 | inhibition, % at 10 µM | 0.47% of 350,000 active | AID 651704;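 active = every replicate reaching a set inhibition limit, whatever the replicate mean, cut at about 25% in these data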;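 note: 0% = plate neutral control median and 100% = total signal loss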
Target sequence (P42568 whole entry, looked up): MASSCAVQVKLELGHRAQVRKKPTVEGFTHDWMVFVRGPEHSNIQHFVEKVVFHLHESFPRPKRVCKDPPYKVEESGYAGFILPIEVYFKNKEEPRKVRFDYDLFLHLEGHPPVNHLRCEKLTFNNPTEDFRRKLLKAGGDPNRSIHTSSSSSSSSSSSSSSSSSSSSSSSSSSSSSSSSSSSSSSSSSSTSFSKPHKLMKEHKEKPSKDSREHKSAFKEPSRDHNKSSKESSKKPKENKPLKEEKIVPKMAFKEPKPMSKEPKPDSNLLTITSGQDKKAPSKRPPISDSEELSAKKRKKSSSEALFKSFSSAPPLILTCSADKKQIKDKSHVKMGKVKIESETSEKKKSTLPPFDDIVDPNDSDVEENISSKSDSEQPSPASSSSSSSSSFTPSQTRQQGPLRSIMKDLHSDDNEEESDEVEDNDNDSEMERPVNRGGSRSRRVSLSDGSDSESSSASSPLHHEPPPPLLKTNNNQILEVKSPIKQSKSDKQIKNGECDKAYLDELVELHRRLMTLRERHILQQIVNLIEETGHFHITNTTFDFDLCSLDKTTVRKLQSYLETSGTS
PGC1a acetyl inh = PGC1a acetylation modulation, inhibitor mode | inhibition, % at 15.6 µM | U2OS PGC1a acetylation, AlphaScreen anti-acetyl-lysine; with virally co-expressed GCN5 acetyltransferase | 0.17% of 350,000 active;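 active = every replicate shows inhibition of at least 40%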;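 note: 0% = neutral control wells and 100% = positive control wells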
Active calls of the source: *; x = no result shown.

SMILES	EWS-Fli block	PAX8 reporter	Xi reactivation	GSIS activator	MLL AF4-AF9 inh	PGC1a acetyl inh
O=C(CCS(=O)(=O)c1ccc(Cl)cc1)Nc1nc(-c2ccncc2)cs1	x	96*	0	-5	1	x
C=CCOc1ccc2c(c1)CCC1C2CCC2(C)C(O)C(O)CC12 (centres undefined)	-24	-74	0	47*	-3	x
O=C(N[C@@H]1C=C[C@@H](CC(=O)N2CCc3ccccc3C2)O[C@H]1CO)C1CCOCC1	-16	x	0	0	-6	4
C[C@@H]1CN([C@@H](C)CO)C(=O)c2c(c3ccccc3n2C)-c2ccccc2CO[C@H]1CN(C)S(=O)(=O)CC(F)(F)F	2	5	1	-6	3	-32
COc1ccccc1CNC(=O)c1ccc2nc3[nH]c4ccccc4c3nc2c1	-23	162*	0	15	-4	-6
O=C(CCc1ccccc1)NNC(=O)COc1ccccc1Cl	-1	-1	0	137*	8	x
O=C(c1ccc(F)cc1)N1C[C@@H]2N[C@H](C1)C2c1ccc(-c2cncnc2)cc1 (some centres undefined)	-5	4	0	-2	-7	-2
COC(=O)C[C@@H]1CC[C@H]2[C@@H](COC[C@@H](O)CN2CCC(F)(F)F)O1	0	-18	0	8	x	-1
O=C(C(=O)N1CCC(CNS(=O)(=O)c2ccccc2OC(F)(F)F)CC1)c1cc2ccccc2o1	8	38	0	-13	0	x
O=c1c(-c2ccccc2)c(O)c2c(n1-c1ccccc1)CCCC2	x	x	x	10	x	x
C[C@@H]1CN([C@@H](C)CO)C(=O)Cc2cc(NC(=O)Nc3ccc(C(F)(F)F)cc3)ccc2O[C@H]1CN(C)Cc1ccc2c(c1)OCO2	14	80*	0	1	0	-7
Cc1nc2cc(-c3ccc(Cl)cc3)nn2c(C)c1CCC(=O)NCc1ccco1	57*	-15	0	4	6	-8
C[C@H]1CN([C@@H](C)CO)C(=O)c2cccc(NC(=O)CCCCCC(=O)Nc3ccccc3N)c2O[C@H]1CN(C)CC1CCCCC1	-3	-15	-1	23	0	-14
Cc1cccc(Nc2nc(N)c([N+](=O)[O-])c(NCCO)n2)c1	-15	8	0	26	2	-15
O=S(=O)(NCc1ccccc1)c1ccc(S(=O)(=O)N2CCCCC2)cc1	x	x	x	49*	x	-16
CN1/C(=C/c2cccc[n+]2C)Sc2ccccc21	31	30	0	-58	-1	x
COc1cc(/C=N/NC(=O)C23CC4CC(CC(C4)C2)C3)cc(Br)c1O	3	67*	0	-18	7	1
CCOc1ccc(NC(=O)Nc2cc(OCC(F)(F)F)cc(OCC(F)(F)F)c2)cc1	17	87*	0	-4	-4	x
Cc1noc(C)c1NC(=O)Nc1cccc2c1O[C@H](CN(C)C(=O)Nc1ccccc1)[C@H](C)CN([C@@H](C)CO)C2=O	3	-1	0	10	3	-9
COc1ccc(-c2ccc(SCc3cccnc3)nn2)cc1OC	-16	-36	0	47*	-4	-5
CC(NC(=O)C12CC3CC(CC(C3)C1)C2)C(=O)NN=Cc1ccc([N+](=O)[O-])o1 (centres undefined)	13	-1	0	-47	-1	-28
Cc1ccn2cc(-c3cc4ccccc4oc3=O)nc2c1	68*	-98	0	-19	-10	x
Cc1ccc(S(=O)(=O)N2CCN(CC(=O)Nc3ccc(N4CCOCC4)cc3)CC2)cc1C	-98	74*	0	-11	15	x
COc1ccc(/C=N/Nc2nncn2N)cc1Br	-1	3	0	-17	0	69*
CO[C@H]1CN(C)C(=O)c2cc(NC(=O)NC(C)C)ccc2OC[C@H](C)N(C)C[C@@H]1C	5	x	1	0	-1	-5
CC(C)c1ccccc1NC(=O)Nc1nc(C(N)Cc2ccc(C(F)(F)F)cc2)cs1 (centres undefined)	-5	21	0	20	-1	-3
C[C@@H]1CCCCO[C@H](CN(C)Cc2ccc3c(c2)OCO3)[C@@H](C)CN([C@H](C)CO)C(=O)c2cc(NC(=O)Cc3ccccc3)ccc2O1	-3	-4	0	-15	x	-4
